The values that follow come from ChEMBL document CHEMBL2074563, “Involvement of multidrug resistance-associated proteins in regulating cellular levels of (-)-epigallocatechin-3-gallate and its methyl metabolites” (Biochem Biophys Res Commun, 2003).

Assay type in all cases: functional, cell-based
Common to all, as to settings: dog, mdck-ii

In series [1] the target is T1, Multidrug resistance-associated protein 1 (Homo sapiens, UniProt P33527). The series can be described thus: TP_TRANSPORTER: uptake in MRP1-expressing MDCKII cells. Summed up:
(§1)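 MDCKII cells stably expressing human MRP1 or MRP2, grown to confluence, were preincubated for 2 h in serum-free HBSS. They were then exposed to [3H]EGCG (10 µM, 0.25 µCi/ml) in HBSS with 100 µM ascorbic acid, plus an efflux inhibitor or DMSO vehicle, for 1 h at 37 °C. Inhibitors were 10 µM indomethacin, 1 mM probenecid or 50 µM MK-571. Cells were washed in ice-cold PBS and lysed in 0.2 N NaOH. Cell-associated radioactivity was counted by scintillation and expressed as a ratio to the no-inhibitor control (mean ± SD, n = 4).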

The target in series [2] is T2, ATP-binding cassette sub-family C member 2 (Homo sapiens, UniProt Q92887). Kind of series: TP_TRANSPORTER: uptake in MRP2-expressing MDCKII cells. Summed up:
as §1

The target in series [3] is T1, Multidrug resistance-associated protein 1. The series can be described thus: TP_TRANSPORTER: inhibition of EGCG in MRP1-expressing MDCKII cells. In a few lines: as §1
Series [4] addresses T2, ATP-binding cassette sub-family C member 2. The series can be described thus: TP_TRANSPORTER: inhibition of EGCG in MRP2-expressing MDCKII cells. Summed up:
as §1

T1 sequence (P33527 whole entry): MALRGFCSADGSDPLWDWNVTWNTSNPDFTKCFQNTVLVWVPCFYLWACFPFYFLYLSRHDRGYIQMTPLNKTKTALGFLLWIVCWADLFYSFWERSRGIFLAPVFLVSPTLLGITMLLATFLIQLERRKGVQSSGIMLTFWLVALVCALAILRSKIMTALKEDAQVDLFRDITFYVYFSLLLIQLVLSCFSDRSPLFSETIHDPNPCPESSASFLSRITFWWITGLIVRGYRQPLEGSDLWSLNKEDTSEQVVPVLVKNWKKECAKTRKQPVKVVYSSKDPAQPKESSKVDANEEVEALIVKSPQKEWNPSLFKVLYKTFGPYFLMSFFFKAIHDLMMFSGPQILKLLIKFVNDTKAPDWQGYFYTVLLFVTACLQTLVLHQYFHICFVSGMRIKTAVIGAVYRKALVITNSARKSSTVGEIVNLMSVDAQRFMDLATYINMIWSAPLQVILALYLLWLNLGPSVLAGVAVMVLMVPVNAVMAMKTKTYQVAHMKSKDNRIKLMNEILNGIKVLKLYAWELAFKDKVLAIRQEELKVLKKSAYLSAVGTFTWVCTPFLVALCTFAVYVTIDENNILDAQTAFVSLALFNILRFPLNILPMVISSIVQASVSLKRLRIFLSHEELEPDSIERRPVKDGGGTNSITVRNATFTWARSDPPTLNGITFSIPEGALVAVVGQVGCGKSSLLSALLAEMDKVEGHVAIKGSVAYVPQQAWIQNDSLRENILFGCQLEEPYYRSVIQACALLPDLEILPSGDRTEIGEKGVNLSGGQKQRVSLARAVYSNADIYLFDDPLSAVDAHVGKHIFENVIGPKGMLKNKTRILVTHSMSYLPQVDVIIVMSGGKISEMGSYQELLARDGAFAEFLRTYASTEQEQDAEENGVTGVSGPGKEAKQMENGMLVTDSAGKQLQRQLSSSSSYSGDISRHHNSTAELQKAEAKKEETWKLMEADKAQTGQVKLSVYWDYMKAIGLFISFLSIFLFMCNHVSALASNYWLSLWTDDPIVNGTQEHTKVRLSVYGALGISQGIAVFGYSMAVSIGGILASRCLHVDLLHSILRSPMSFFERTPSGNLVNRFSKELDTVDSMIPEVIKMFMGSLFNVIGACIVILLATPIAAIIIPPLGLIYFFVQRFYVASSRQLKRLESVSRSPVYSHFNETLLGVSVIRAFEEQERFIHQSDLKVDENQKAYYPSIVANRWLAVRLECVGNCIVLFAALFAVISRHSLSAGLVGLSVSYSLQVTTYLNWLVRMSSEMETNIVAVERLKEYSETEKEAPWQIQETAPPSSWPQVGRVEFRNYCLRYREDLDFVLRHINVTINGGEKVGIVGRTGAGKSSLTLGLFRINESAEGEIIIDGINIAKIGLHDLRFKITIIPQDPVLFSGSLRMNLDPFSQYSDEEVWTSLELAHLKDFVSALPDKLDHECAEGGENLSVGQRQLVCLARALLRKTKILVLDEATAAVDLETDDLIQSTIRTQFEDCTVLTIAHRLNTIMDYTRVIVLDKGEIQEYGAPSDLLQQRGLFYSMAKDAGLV
T2 sequence (Q92887 whole entry): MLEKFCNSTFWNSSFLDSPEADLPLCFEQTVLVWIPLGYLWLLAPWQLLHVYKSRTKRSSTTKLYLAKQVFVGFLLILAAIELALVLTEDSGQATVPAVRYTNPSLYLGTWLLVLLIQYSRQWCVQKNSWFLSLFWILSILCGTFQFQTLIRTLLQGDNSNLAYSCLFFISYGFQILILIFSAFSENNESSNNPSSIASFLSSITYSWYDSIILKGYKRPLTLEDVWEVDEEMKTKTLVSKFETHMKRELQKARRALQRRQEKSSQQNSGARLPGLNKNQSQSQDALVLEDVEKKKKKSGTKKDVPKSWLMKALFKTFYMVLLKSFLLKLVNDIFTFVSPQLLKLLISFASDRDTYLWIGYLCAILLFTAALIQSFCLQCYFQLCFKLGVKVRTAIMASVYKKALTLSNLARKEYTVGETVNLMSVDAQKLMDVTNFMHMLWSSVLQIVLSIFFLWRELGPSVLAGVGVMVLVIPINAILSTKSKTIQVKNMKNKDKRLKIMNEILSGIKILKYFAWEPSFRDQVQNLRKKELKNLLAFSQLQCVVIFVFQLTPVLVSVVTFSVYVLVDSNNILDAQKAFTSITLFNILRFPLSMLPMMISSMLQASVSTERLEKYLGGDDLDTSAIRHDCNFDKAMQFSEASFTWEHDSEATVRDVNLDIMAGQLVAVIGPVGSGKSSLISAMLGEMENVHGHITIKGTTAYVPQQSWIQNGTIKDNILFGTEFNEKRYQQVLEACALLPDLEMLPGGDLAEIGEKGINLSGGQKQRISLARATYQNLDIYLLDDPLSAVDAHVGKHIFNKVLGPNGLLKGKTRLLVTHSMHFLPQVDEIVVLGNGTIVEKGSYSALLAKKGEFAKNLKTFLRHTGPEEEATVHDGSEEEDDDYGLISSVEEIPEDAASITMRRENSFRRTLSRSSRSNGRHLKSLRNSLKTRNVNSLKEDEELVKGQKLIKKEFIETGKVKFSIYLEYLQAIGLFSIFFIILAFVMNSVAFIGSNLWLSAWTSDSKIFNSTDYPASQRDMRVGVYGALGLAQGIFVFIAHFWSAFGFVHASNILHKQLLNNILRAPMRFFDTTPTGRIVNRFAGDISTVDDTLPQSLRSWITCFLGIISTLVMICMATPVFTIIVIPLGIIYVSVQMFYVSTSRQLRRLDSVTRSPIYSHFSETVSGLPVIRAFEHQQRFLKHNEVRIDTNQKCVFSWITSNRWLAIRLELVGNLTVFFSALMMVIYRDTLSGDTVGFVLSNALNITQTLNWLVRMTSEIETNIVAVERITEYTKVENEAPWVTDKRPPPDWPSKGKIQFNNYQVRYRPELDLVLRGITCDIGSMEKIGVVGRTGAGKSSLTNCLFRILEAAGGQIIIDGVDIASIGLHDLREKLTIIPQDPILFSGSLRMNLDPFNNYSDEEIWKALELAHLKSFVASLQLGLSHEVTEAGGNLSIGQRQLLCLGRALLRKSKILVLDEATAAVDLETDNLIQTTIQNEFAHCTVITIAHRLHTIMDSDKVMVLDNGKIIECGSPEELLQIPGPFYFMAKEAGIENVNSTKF

`COc1c(O)cc(C(=O)O[C@@H]2Cc3c(O)cc(O)cc3O[C@@H]2c2cc(O)c(OC)c(O)c2)cc1O`: the Activity result in series [1] and in series [2] was “substrate []” in each case.

Consider `COc1c(O)cc(C(=O)O[C@@H]2Cc3c(O)cc(O)cc3O[C@@H]2c2cc(O)c(O)c(O)c2)cc1O`, for which the Activity entry in series [1] and in series [2] was “substrate []” throughout.

`COc1ccc(-c2coc3cc(O)cc(O)c3c2=O)cc1` [BIOCHANIN]: in series [3], the Activity entry is “inhibitor []”.

In the case of `COc1cc(/C=C/C(=O)CC(=O)/C=C/c2ccc(O)c(OC)c2)ccc1O` [CURCUMIN], in series [3], the Activity entry was “inhibitor []”.

As to `O=c1c(-c2ccc(O)cc2)coc2cc(O)ccc12` [DAIDZEIN], the Activity entry in series [3] was “inhibitor []”.

As for `COc1ccc(-c2coc3cc(O)ccc3c2=O)cc1` [FORMONONETIN], the Activity result in series [3] was “inhibitor []”.

Regarding `O=c1c(-c2ccc(O)cc2)coc2cc(O)cc(O)c12` [GENISTEIN], the Activity entry in series [3] was “inhibitor []”.

On to `COc1ccc2c(c1)c(CC(=O)O)c(C)n2C(=O)c1ccc(Cl)cc1` [INDOMETHACIN], for which the Activity entry in series [3] is “inhibitor []”.

Turning to `CN(C)C(=O)CCSC(SCCC(=O)O)c1cccc(/C=C/c2ccc3ccc(Cl)cc3n2)c1` (stereo not given) [MK-571], the Activity entry in series [4] was “inhibitor []”.

As for `CCCN(CCC)S(=O)(=O)c1ccc(C(=O)O)cc1` [PROBENECID], the Activity result in series [3] and in series [4] was “inhibitor []” in each case.

Turning to `COc1cc(CCC(=O)CC(=O)CCc2ccc(O)c(OC)c2)ccc1O` [TETRAHYDROCURCUMIN], in series [3], the Activity entry was “inhibitor []”.

As to `CC[C@]1(O)C[C@H]2CN(CCc3c([nH]c4ccccc34)[C@@](C(=O)OC)(c3cc4c(cc3OC)N(C=O)[C@H]3[C@@](O)(C(=O)OC)[C@H](OC(C)=O)[C@]5(CC)C=CCN6CC[C@]43[C@@H]65)C2)C1` [VINCRISTINE], the Activity result in series [4] is “inhibitor []”.
